Results: ChEMBL document CHEMBL1127414 (J Med Chem, 1994)

Experiments:
[1] = target: T1, Squalene synthase (Rattus norvegicus) (UniProt Q02769); test: Concentration required to inhibit rat liver squalene synthase enzyme relative to control (L-694,599)
T1 sequence (whole entry): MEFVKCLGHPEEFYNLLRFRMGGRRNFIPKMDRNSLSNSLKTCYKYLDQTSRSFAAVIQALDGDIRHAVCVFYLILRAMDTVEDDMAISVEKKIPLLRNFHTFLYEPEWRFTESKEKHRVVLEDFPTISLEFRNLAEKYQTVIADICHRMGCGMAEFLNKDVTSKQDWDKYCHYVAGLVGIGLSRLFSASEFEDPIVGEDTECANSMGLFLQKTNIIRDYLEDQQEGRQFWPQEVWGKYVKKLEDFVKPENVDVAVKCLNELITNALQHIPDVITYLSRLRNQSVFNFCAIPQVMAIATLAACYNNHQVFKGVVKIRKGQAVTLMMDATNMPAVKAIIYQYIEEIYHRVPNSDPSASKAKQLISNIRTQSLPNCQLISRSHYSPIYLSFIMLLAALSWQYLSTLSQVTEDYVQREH
How it was run: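 Enzyme from rat liver. […] Inhibitors added in DMSO (0.3% final) as 3-fold serial dilutions, usually up to 30 ng/mL (about 40 nM). IC50 read from % inhibition vs log concentration.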

Mus musculus = test: Ability to inhibit the incorporation of [5-3H]-mevalonolactone into cholesterol by in vivo mouse assay by peroral administration at a dose of 24 mg/kg; format: functional; details: route oral
How it was run: (§1)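 Female Swiss Webster mice (~25 g), six per group, dosed po by gavage with inhibitor suspended in 5% emulphor. 30 min later, 0.5 μCi/mouse [5-3H]mevalonolactone in saline given sc. Livers removed 30 min after that and saponified in KOH/EtOH overnight at 55 °C, then petroleum-ether extracted. Nonsaponifiable dpm counted. Compounds first tested at a single dose (typically 12 or 24 mg/kg).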

Squalene synthase = target: T2, Squalene synthase (Rattus norvegicus, UniProt Q02769); test: Tested for inhibition against squalene synthase enzyme in rat liver
T2 sequence (Q02769 whole entry): T1 sequence (whole entry)

[2] = target: T3, Squalene synthase (Mus musculus) (UniProt P53798); test: Tested for the effective dose required for the incorporation of [5-3H]-mevalonolactone into cholesterol by in vivo mouse assay by peroral administration; format: functional, organism-based; how it was run: as §1
T3 sequence (whole entry): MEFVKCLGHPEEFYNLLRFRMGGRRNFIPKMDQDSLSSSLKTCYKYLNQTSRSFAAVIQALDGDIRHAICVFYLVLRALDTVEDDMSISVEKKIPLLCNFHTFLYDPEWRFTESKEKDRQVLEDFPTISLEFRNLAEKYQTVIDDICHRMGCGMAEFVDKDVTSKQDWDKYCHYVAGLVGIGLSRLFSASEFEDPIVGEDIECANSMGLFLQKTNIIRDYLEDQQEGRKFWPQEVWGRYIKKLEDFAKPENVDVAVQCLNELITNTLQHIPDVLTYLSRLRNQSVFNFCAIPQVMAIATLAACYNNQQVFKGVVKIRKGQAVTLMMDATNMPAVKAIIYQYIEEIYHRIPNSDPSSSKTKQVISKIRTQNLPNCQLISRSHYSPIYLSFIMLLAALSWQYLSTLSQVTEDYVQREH

| Relative activity [1] | IC50 (Squalene synthase) [nM] | ED50 [2] [mg/kg] | SMILES | inhibition in vivo at 24 mg/kg (Mus musculus) [%] |
| --- | --- | --- | --- | --- |
| 0.0008 | 362 |  | CCCC(=O)O[C@@H]1[C@@H](O)C2(CCCCCCc3ccccc3)OC(C(=O)O)C(O)(C(=O)O)C1(C(=O)O)O2 (some centres not stated) | -6 |
| 0.02 | 16 | 11 | C=C(CCC12OC(C(=O)O)C(O)(C(=O)O)C(C(=O)O)(O1)[C@H](OC(=O)NCC)[C@H]2O)[C@@H](OC(C)=O)[C@H](C)Cc1ccccc1 (some centres not stated) |  |
| 0.05 | 14 | 6 | C=C(CCC12OC(C(=O)O)C(O)(C(=O)O)C(C(=O)O)(O1)[C@H](OC(=O)NC1CCC1)[C@H]2O)[C@@H](OC(C)=O)[C@H](C)Cc1ccccc1 (some centres not stated) |  |
| 0.13 | 4.3 | 11 | C=C(CCC12OC(C(=O)O)C(O)(C(=O)O)C(C(=O)O)(O1)[C@H](OC(=O)CC(C)C)[C@H]2O)[C@@H](OC(C)=O)[C@H](C)Cc1ccccc1 (some centres not stated) |  |
| 0.02 | 36.1 | 18 | C=C(CCC12OC(C(=O)O)C(O)(C(=O)O)C(C(=O)O)(O1)[C@H](OC(C)=O)[C@H]2O)[C@@H](OC(C)=O)[C@H](C)Cc1ccccc1 (some centres not stated) |  |
|  |  | 11 | C=C(CCC12OC(C(=O)O)C(O)(C(=O)O)C(C(=O)O)(O1)[C@H](OC(=O)NC)[C@H]2O)[C@@H](OC(C)=O)[C@H](C)Cc1ccccc1 (some centres not stated) |  |
| 0.1 | 3 | 10 | C=C(CCC12OC(C(=O)O)C(O)(C(=O)O)C(C(=O)O)(O1)[C@H](OC(=O)OC(C)C)[C@H]2O)[C@@H](OC(C)=O)[C@H](C)Cc1ccccc1 (some centres not stated) |  |
| 0.027 | 9.7 |  | C=C(CCC12OC(C(=O)O)C(O)(C(=O)O)C(C(=O)O)(O1)[C@H](OC(=O)CCC)[C@H]2O)[C@@H](OC(=O)CCC)[C@H](C)Cc1ccccc1 (some centres not stated) | 1 |
| 0.05 | 10 | 8 | C=C(CCC12OC(C(=O)O)C(O)(C(=O)O)C(C(=O)O)(O1)[C@H](OCCC)[C@H]2O)[C@@H](OC(C)=O)[C@H](C)Cc1ccccc1 (some centres not stated) |  |
| 0.14 | 1.6 | 40 | C=C(CCC12OC(C(=O)O)C(O)(C(=O)O)C(C(=O)O)(O1)[C@H](OC(=O)NCc1ccccc1)[C@H]2O)[C@@H](OC(C)=O)[C@H](C)Cc1ccccc1 (some centres not stated) |  |
| 1 | 0.2 |  | C=C(CCC12OC(C(=O)O)C(O)(C(=O)O)C(C(=O)O)(O1)[C@H](OCCC[C@@H](C)C[C@@H](C)CC)[C@H]2O)[C@@H](OC(C)=O)[C@H](C)Cc1ccccc1 (some centres not stated) | 38 |
| 0.09 | 3.2 | 11 | C=C(CCC12OC(C(=O)O)C(O)(C(=O)O)C(C(=O)O)(O1)[C@H](OC(=O)NC1CC1)[C@H]2O)[C@@H](OC(C)=O)[C@H](C)Cc1ccccc1 (some centres not stated) |  |
| 0.5 | 0.28 |  | C=C(CCC12OC(C(=O)O)C(O)(C(=O)O)C(C(=O)O)(O1)[C@H](OC(=O)NCCCCCCCCCCCCCC)[C@H]2O)[C@@H](OC(C)=O)[C@H](C)Cc1ccccc1 (some centres not stated) | 12 |
| 0.77 | 0.26 |  | C=C(CCC12OC(C(=O)O)C(O)(C(=O)O)C(C(=O)O)(O1)[C@H](OC(=O)OCCC[C@@H](C)C[C@@H](C)CC)[C@H]2O)[C@@H](OC(C)=O)[C@H](C)Cc1ccccc1 (some centres not stated) | -4 |
| 0.09 | 2.3 | 9 | C=C(CCC12OC(C(=O)O)C(O)(C(=O)O)C(C(=O)O)(O1)[C@H](OCCC(C)C)[C@H]2O)[C@@H](OC(C)=O)[C@H](C)Cc1ccccc1 (some centres not stated) |  |
| 0.08 | 1.2 |  | C=C(CCC12OC(C(=O)O)C(OCCCCCCCCCCCC)(C(=O)O)C(C(=O)O)(O1)[C@H](O)[C@H]2O)[C@@H](OC(C)=O)[C@H](C)Cc1ccccc1 (some centres not stated) |  |

| Relative activity [1] | IC50 (Squalene synthase) [nM] | ED50 [2] [mg/kg] | SMILES | inhibition in vivo at 24 mg/kg (Mus musculus) [%] |
| --- | --- | --- | --- | --- |
| 0.25 | 0.8 |  | C=C(CCC12OC(C(=O)O)C(O)(C(=O)O)C(C(=O)O)(O1)[C@H](OC(=O)NCCC[C@@H](C)C[C@@H](C)CC)[C@H]2O)[C@@H](OC(C)=O)[C@H](C)Cc1ccccc1 (some centres not stated) | -2 |
| 0.06 | 5.6 | 12 | C=C(C)CC(=O)O[C@@H]1[C@@H](O)C2(CCC(=C)[C@@H](OC(C)=O)[C@H](C)Cc3ccccc3)OC(C(=O)O)C(O)(C(=O)O)C1(C(=O)O)O2 (some centres not stated) |  |
| 0.06 | 3.5 | 9 | C=C(CCC12OC(C(=O)O)C(O)(C(=O)O)C(C(=O)O)(O1)[C@H](OC(=O)OC)[C@H]2O)[C@@H](OC(C)=O)[C@H](C)Cc1ccccc1 (some centres not stated) |  |
| 0.04 | 18 | 24 | C=C(CCC12OC(C(=O)O)C(O)(C(=O)O)C(C(=O)O)(O1)[C@H](OC(=O)[C@@H](C)CC)[C@H]2O)[C@@H](OC(C)=O)[C@H](C)Cc1ccccc1 (some centres not stated) |  |
|  | 14 |  | C=C(CCC12OC(C(=O)O)C(O)(C(=O)O)C(C(=O)O)(O1)[C@H](OC(=S)NC(C)C)[C@H]2O)[C@@H](OC(C)=O)[C@H](C)Cc1ccccc1 (some centres not stated) |  |
| 0.00014 | 1800 |  | CCCC(=O)O[C@@H]1[C@@H](O)C2(CCCCc3cccc4ccccc34)OC(C(=O)O)C(O)(C(=O)O)C1(C(=O)O)O2 (some centres not stated) |  |
| 0.02 | 9.2 | 9 | C=C(CCC12OC(C(=O)O)C(O)(C(=O)O)C(C(=O)O)(O1)[C@H](OC(=O)OCC)[C@H]2O)[C@@H](OC(C)=O)[C@H](C)Cc1ccccc1 (some centres not stated) |  |
| 0.07 | 9.2 | 4.5 | C=C(CCC12OC(C(=O)O)C(O)(C(=O)O)C(C(=O)O)(O1)[C@H](OC(=O)CCC)[C@H]2O)[C@@H](OC(C)=O)[C@H](C)Cc1ccccc1 (some centres not stated) |  |
| 0.002 | 137 |  | CC[C@H](C)C[C@H](C)CCC(=O)O[C@@H]1[C@@H](O)C2(CCCCc3ccccc3)OC(C(=O)O)C(O)(C(=O)O)C1(C(=O)O)O2 (some centres not stated) |  |
| 0.03 | 25 | 20 | C=C(CCC12OC(C(=O)O)C(O)(C(=O)O)C(C(=O)O)(O1)[C@H](OC(=O)CCCOC)[C@H]2O)[C@@H](OC(C)=O)[C@H](C)Cc1ccccc1 (some centres not stated) |  |
| 0.02 | 11 | 12 | C=C(CCC12OC(C(=O)O)C(O)(C(=O)O)C(C(=O)O)(O1)[C@H](OC(=O)CC)[C@H]2O)[C@@H](OC(C)=O)[C@H](C)Cc1ccccc1 (some centres not stated) |  |
| 0.05 | 8 | 6 | C=C(CCC12OC(C(=O)O)C(O)(C(=O)O)C(C(=O)O)(O1)[C@H](OC(=O)NC(C)C)[C@H]2O)[C@@H](OC(C)=O)[C@H](C)Cc1ccccc1 (some centres not stated) |  |
|  |  | > 24 | C=C(CCC12OC(C(=O)O)C(O)(C(=O)O)C(C(=O)O)(O1)[C@H](OC(=O)N(C)C)[C@H]2O)[C@@H](OC(C)=O)[C@H](C)Cc1ccccc1 (some centres not stated) |  |
| 0.04 | 17 | 8 | C=C(CCC12OC(C(=O)O)C(O)(C(=O)O)C(C(=O)O)(O1)[C@H](OC(=O)NCC1CC1)[C@H]2O)[C@@H](OC(C)=O)[C@H](C)Cc1ccccc1 (some centres not stated) |  |
| 0.08 | 2 | 12 | C=C(CCC12OC(C(=O)O)C(O)(C(=O)O)C(C(=O)O)(O1)[C@H](OCCCC)[C@H]2O)[C@@H](OC(C)=O)[C@H](C)Cc1ccccc1 (some centres not stated) |  |
| 0.02 | 21 | 8 | C=C(CCC12OC(C(=O)O)C(O)(C(=O)O)C(C(=O)O)(O1)[C@H](OC(=O)C(C)C)[C@H]2O)[C@@H](OC(C)=O)[C@H](C)Cc1ccccc1 (some centres not stated) |  |
